This note sets out measurements from ChEMBL document CHEMBL1155895, “(9S)-9-(2-hydroxy-4,4-dimethyl-6-oxo-1-cyclohexen-1-yl)-3,3-dimethyl-2,3,4,9-tetrahydro-1H-xanthen-1-one, a selective and orally active neuropeptide Y Y5 receptor antagonist” (J Med Chem, 2008).

Data set [1] addresses T1, Neuropeptide Y receptor type 5 (Homo sapiens, UniProt Q15761).
T1 sequence (Q15761 whole entry): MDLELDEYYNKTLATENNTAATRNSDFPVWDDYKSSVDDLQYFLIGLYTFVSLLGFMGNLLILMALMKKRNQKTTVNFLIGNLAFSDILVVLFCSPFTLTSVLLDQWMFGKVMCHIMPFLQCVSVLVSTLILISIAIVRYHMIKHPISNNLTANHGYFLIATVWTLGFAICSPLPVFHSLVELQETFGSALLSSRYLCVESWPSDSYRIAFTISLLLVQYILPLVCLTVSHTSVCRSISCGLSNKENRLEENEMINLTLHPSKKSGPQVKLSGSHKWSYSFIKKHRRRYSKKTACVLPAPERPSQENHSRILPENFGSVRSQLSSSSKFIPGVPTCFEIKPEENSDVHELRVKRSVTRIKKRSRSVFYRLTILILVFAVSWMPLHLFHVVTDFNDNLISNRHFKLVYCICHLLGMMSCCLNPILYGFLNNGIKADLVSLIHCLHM
In words: Displacement of [125I]PYY from human recombinant neuropeptide Y5 receptor expressed in thymidine kinase deficient […]. Type of data set: cell-based.

Data set [2] deals with T1, Neuropeptide Y receptor type 5. Put plainly: Antagonist activity at human recombinant neuropeptide Y5 receptor expressed in CHO cells coexpressing Gqi5 assessed as inhibition of neuropeptide Y-induced increase in intracellular calcium concentration. Type of data set: functional, cell-based. Summed up: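 Human recombinant Y5 receptor co-expressed with Gqi5 in CHO cells. Cells stimulated with 100 nM NPY. Antagonism read as inhibition of the NPY-evoked intracellular Ca2+ rise, reported as IC50.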

In data set [3] the target is T2, Neuropeptide Y receptor type 1 (Homo sapiens, UniProt P25929).
T2 sequence (P25929 whole entry): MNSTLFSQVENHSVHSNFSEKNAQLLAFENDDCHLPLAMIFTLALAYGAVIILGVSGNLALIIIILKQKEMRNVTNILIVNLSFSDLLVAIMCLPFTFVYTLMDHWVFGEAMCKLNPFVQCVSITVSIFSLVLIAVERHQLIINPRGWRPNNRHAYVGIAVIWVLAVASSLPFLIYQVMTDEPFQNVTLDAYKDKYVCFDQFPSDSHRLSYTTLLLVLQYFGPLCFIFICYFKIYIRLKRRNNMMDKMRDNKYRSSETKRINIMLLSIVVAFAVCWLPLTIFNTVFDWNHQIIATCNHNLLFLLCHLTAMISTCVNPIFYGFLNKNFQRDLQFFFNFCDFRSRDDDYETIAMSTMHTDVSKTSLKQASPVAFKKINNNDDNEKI
Put plainly: Inhibition of human neuropeptide Y1 receptor.

The target in data set [4] is T3, Neuropeptide Y receptor type 2 (Homo sapiens, UniProt P49146).
T3 sequence (P49146 whole entry): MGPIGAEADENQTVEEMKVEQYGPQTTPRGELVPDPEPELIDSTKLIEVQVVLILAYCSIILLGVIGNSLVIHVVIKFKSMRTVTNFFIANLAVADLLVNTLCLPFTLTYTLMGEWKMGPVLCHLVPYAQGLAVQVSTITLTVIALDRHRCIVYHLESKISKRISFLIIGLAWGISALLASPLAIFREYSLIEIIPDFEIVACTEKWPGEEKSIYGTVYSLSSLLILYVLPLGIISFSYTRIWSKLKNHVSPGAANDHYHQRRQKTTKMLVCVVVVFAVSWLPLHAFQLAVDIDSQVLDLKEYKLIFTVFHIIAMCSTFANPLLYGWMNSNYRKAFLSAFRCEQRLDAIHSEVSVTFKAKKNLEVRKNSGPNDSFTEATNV
In words: Inhibition of human neuropeptide Y2 receptor.

In data set [5] the target is Neuropeptide Y receptor type 4 (Homo sapiens, UniProt P50391). Put plainly: Inhibition of human neuropeptide Y4 receptor.
Data set [6] in a line: Tmax in Sprague-Dawley rat at 10 mg/kg, po. Type of data set: ADME, organism-based. Also on record: dose 10 mg/kg, route oral. Conditions: in vivo. In short, it runs like this: (§1)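 SD rats dosed orally with 10 mg/kg, as either the single enantiomer or the racemate; n = 3 animals per dose. Plasma levels of both enantiomers followed over time to build concentration–time profiles, from which PK parameters were taken.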

The nature of data set [7]: Cmax in Sprague-Dawley rat at 10 mg/kg, po. Type of data set: ADME, organism-based. Also on record: dose 10 mg/kg, route oral. Conditions: in vivo. In short, it runs like this: as §1
Data set [8] in a line: Half life in Sprague-Dawley rat at 10 mg/kg, po. Type of data set: ADME, organism-based. Also on record: dose 10 mg/kg, route oral. To be noted: in vivo. In short, it runs like this: as §1
Data set [9] deals with Mus musculus. Put plainly: Toxicity in ICR mouse assessed as gross behavioral adverse effects at 150 mg/kg, po. Type of data set: organism-based. Also on record: dose 150 mg/kg, route oral. To be noted: in vivo. In short, it runs like this: (§2)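 Mice were given a single oral dose of 150 mg/kg and observed for gross behaviour. The scored signs were psychomotor activity, motor activity, muscle tone, CNS excitation, autonomic responses and reflexes. Deaths were recorded at any time after dosing. This was run as a gross-behaviour screen before the in vivo efficacy studies.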

For data set [10], the system named is Mus musculus. In words: Toxicity in ICR mouse assessed as mortality at 150 mg/kg, po. Also on record: dose 150 mg/kg, route oral. Conditions: in vivo. Type of data set: organism-based. In short, it runs like this:
as §2

Another data set relates to Rattus norvegicus. Put plainly: Inhibition of D-Trp34-NPY-induced food intake in po dosed Sprague-Dawley rat. Type of data set: functional, organism-based.
Data set [11] can be described thus: Fraction unbound in Sprague-Dawley rat plasma at 10 mg/kg, po. Type of data set: ADME, organism-based. Also on record: dose 10 mg/kg, route oral.
The nature of data set [12]: Ratio of drug level in brain to plasma in Sprague-Dawley rat at 10 mg/kg, po. Type of data set: ADME, organism-based. The arrangement: dose 10 mg/kg, route oral.

A value given as a limit tells only on which side of the number the result lay.

Sequence of Neuropeptide Y receptor type 4 (P50391 whole entry): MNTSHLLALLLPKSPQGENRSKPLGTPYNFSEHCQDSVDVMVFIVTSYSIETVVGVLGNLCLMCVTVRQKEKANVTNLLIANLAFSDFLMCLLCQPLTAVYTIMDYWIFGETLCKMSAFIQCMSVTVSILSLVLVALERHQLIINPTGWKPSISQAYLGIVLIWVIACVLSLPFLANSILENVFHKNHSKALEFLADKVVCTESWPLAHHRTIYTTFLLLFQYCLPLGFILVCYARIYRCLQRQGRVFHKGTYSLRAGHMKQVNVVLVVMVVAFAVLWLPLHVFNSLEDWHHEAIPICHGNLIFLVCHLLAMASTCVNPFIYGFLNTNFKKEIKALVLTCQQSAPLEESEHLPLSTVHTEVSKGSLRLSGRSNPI

In the case of `COc1ccc2c(c1)OC1=C(C(=O)CC(C)(C)C1)C2C1=C(O)CC(C)(C)CC1=O` (configuration not stated), the Ki in data set [1] came to 0.093 µM.

Regarding `CC1CC(=O)C(C2C3=C(CC(C)CC3=O)Oc3ccccc32)=C(O)C1` (configuration not stated), the inhibitory constant (Ki) in data set [1] was 0.193 µM.

For `CC1(C)CC(=O)C(C2C3=C(CC(C)(C)CC3=O)Oc3ccc(Cl)cc32)=C(O)C1` (configuration not stated), the Ki in data set [1] came out at 0.197 µM.

In the case of `CCc1ccc2c(c1)OC1=C(C(=O)CC(C)(C)C1)C2C1=C(O)CC(C)(C)CC1=O` (configuration not stated), the inhibition constant Ki in data set [1] was 0.041 µM.

For `CC1(C)CC(=O)C(C2C3=C(CC(C)(C)CC3=O)Oc3ccccc32)=C(O)C1` (racemic), in data set [1], the inhibitory constant (Ki) is 0.033 µM. Further, the IC50 is 0.061 µM in data set [2], over 10 µM in data set [3], over 10 µM in [4] and over 10 µM in data set [5]. The Tmax in data set [6] was determined as 1 h. Also, the maximum concentration (Cmax) in data set [7] worked out at 2400 nM. Further, in [8], the half-life is 5.2 h. The Activity entry in the data set with Mus musculus [9] is “Non-toxic”; in the data set with Mus musculus [10], “Non-toxic”; in the data set on Rattus norvegicus it was “Dose-dependent effect”.

Take `CC1(C)CC(=O)C(C2C3=C(CC(C)(C)CC3=O)Oc3cc(Br)ccc32)=C(O)C1` (configuration not stated): the inhibition constant Ki in data set [1] is 0.036 µM. In data set [2], the IC50 was 0.081 µM.

For the molecule `COc1cccc2c1C(C1=C(O)CC(C)(C)CC1=O)C1=C(CC(C)(C)CC1=O)O2` (configuration not stated), the Ki in [1] was over 1 µM.

As to `CCOc1ccc2c(c1)OC1=C(C(=O)CC(C)(C)C1)C2C1=C(O)CC(C)(C)CC1=O` (configuration not stated), the Ki in [1] turned out to be 0.833 µM.

As for `O=C1CC2(CCC2)CC(O)=C1C1C2=C(CC3(CCC3)CC2=O)Oc2ccccc21` (configuration not stated), the Ki in data set [1] is 0.014 µM. For the same molecule, in data set [2], the IC50 amounted to 0.045 µM.

For `O=C1CC2(CCCCC2)CC(O)=C1C1C2=C(CC3(CCCCC3)CC2=O)Oc2ccccc21` (configuration not stated), in data set [1], the inhibition constant Ki was 0.024 µM. Moreover, in data set [2], the half-inhibitory concentration (IC50) is 0.109 µM.

For the molecule `CCC1(CC)CC(=O)C(C2C3=C(CC(CC)(CC)CC3=O)Oc3ccccc32)=C(O)C1` (configuration not stated), the Ki in [1] worked out at 0.02 µM. In addition, the concentration for half-maximal inhibition (IC50) in data set [2] came to 0.09 µM.

As for `O=C1CCCC(O)=C1C1C2=C(CCCC2=O)Oc2ccccc21` (configuration not stated), the Ki in [1] is over 1 µM.

Consider `CC1(C)CC(=O)C([C@@H]2C3=C(CC(C)(C)CC3=O)Oc3ccccc32)=C(O)C1`, for which, in data set [1], the inhibition constant Ki is over 1 µM. Further, in [2], the IC50 is 0.343 µM. Besides, in data set [11], the fraction unbound came out at 0.1. In addition, the Kp in [12] was 0.1.

Regarding `CC1(C)CC(=O)C(C2C3=C(CC(C)(C)CC3=O)Oc3cc(F)ccc32)=C(O)C1` (configuration not stated), the inhibitory constant (Ki) in data set [1] is 0.029 µM. The concentration for half-maximal inhibition (IC50) in data set [2] stood at 0.063 µM.

As to `CC1(C)CC(=O)C([C@H]2C3=C(CC(C)(C)CC3=O)Oc3ccccc32)=C(O)C1`, the inhibition constant (Ki) in data set [1] came to 0.014 µM. In addition, the IC50 in [2] amounted to 0.034 µM. In [6], the time to peak (Tmax) is 0.5 h. Moreover, the Cmax in data set [7] is 2500 nM. Also, the half-life in data set [8] was 2.7 h. In data set [11], this molecule displayed a fraction unbound of 0.27. For the same molecule, in data set [12], the Kp came to 0.34. For the same molecule, in the data set with Rattus norvegicus, the Activity result is “Dose-dependent effect”.

`CC1(C)CC(=O)C(C2C3=C(CC(C)(C)CC3=O)Oc3cc(Cl)ccc32)=C(O)C1` (configuration not stated): in data set [1], the Ki came out at 0.034 µM. Further, the IC50 in data set [2] is 0.082 µM.

`COc1ccc2c(c1)C(C1=C(O)CC(C)(C)CC1=O)C1=C(CC(C)(C)CC1=O)O2` (configuration not stated): the Ki in [1] came to 0.59 µM.

For `CC1(C)CC(=O)C(C2C3=C(CC(C)(C)CC3=O)Oc3c(Cl)cccc32)=C(O)C1` (configuration not stated), the Ki in data set [1] was 0.071 µM.

Regarding `CC1(C)CC(=O)C(C2C3=C(CC(C)(C)CC3=O)Oc3c(F)cccc32)=C(O)C1` (configuration not stated), the inhibition constant Ki in [1] was 0.034 µM. In addition, in data set [2], the concentration for half-maximal inhibition (IC50) turned out to be 0.073 µM.

For the molecule `CC1(C)CC(=O)C(C2C3=C(CC(C)(C)CC3=O)Oc3ccc(F)cc32)=C(O)C1` (configuration not stated), the inhibitory constant (Ki) in data set [1] turned out to be 0.081 µM.

Consider `COc1cccc2c1OC1=C(C(=O)CC(C)(C)C1)C2C1=C(O)CC(C)(C)CC1=O` (configuration not stated), for which the Ki in data set [1] amounted to 2.17 µM.

In the case of `Cc1ccc2c(c1)OC1=C(C(=O)CC(C)(C)C1)C2C1=C(O)CC(C)(C)CC1=O` (configuration not stated), the Ki in [1] was 0.036 µM. Moreover, the 50% inhibitory concentration (IC50) in [2] worked out at 0.111 µM.

With `O=C1CC2(CCCC2)CC(O)=C1C1C2=C(CC3(CCCC3)CC2=O)Oc2ccccc21` (configuration not stated), the Ki in data set [1] is 0.017 µM. The half-inhibitory concentration (IC50) in data set [2] was determined as 0.058 µM.
